Measured values published in ChEMBL document CHEMBL4118248, “Small Molecule Proprotein Convertase Subtilisin/Kexin Type 9 (PCSK9) Inhibitors: Hit to Lead Optimization of Systemic Agents” (J Med Chem, 2018).

Columns and labels:
[1] = molecular target: T1, 80S Ribosome (Homo sapiens) (UniProt P08865+P42677+P62753+P15880+P23396+P61247+P62701+P22090+P46782+P62081+P62241+P46781+P46783+P62280+P25398+P62277+P62263+P62841+P62244+P62249+P08708+P62269+P39019+P60866+P63220+P62266+P62847+P62851+P62854+P62979+P62857+P62273+P62861+P39023+P36578+P46777+Q02878+P18124+P62424+P62917+P32969+P27635+P62906+P62913+P30050+P26373+P40429+P50914+P61313+P18621+Q07020+Q02543+P84098+P46778+P35268+P62829+P62750+P83731+P61254+P61353+P46776+P46779+P47914+P62888+P62899+P62910+P49207+P42766+P18077+Q9Y3U8+P83881+P61927+P61513+P63173+P62891+P62945+P05388+P05386); assay: Binding affinity to 80S ribosome in human HuH7 cells harboring pCMV-truncated human PCSK9 (1 to 152 residues)-proLuc assessed as inhibition of PCSK9 mRNA translation at 20 uM after overnight incubation by luciferase reporter gene assay relative to control; format: cell-based; settings: Huh-7
In short: (§1)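 Huh7 cells stably carry human PCSK9 prodomain (aa 1-152) fused to firefly luciferase (aa 2-550) in pcDNA3.1, kept under 900 µg/mL Geneticin. Plated 10,000/well in phenol red-free DMEM/10% FBS and left 4 h, then compound added (top final 20 µM, 0.5% DMSO). Incubated overnight at 37 °C, luminescence read with SteadyGlo.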

Bone marrow cell = assay: Cytotoxicity against rat bone marrow cells assessed as reduction in cell viability after 72 hrs by CellTiter-Glo assay; format: cell-based
[2] = molecular target: T1, 80S Ribosome (Homo sapiens); assay: Binding affinity to 80S ribosome in human HuH7 cells assessed as inhibition of PCSK9 mRNA translation at 20 uM after overnight incubation by ELISA relative to control; format: cell-based; settings: Huh-7
Rattus norvegicus [3] = assay: Toxicity in Crl:CD(SD) rat assessed as single cell necrosis in crypt cells in ileum at 50 mg/kg/day, po daily via gavage for 14 days measured on day 15 post last dose; format: organism-based; settings: in vivo, 336 h
Rattus norvegicus [4] = assay: Toxicity in Crl:CD(SD) rat assessed as discolored/mottled liver at 50 mg/kg/day, po daily via gavage for 14 days measured on day 15 post last dose; format: organism-based; settings: in vivo, 336 h
In short: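 Male rats, 5 per group, given vehicle or compound at 50 mg/kg/day by oral gavage for 14 days. Mortality, clinical signs and hematology monitored throughout. Necropsy on day 15 with microscopy of bone marrow, ileum, duodenum, jejunum and liver. Toxicokinetics at 1, 3, 6 and 24 h post-dose on day 14.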

[5] = Lipophilicity, log D of the compound by shake flask method; format: physicochemical; settings: octanol/water
In short: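 LogD measured by the shake-flask method.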

[6] = Intrinsic clearance in rat liver microsomes; format: ADME, microsome; settings: read-out: CLH
[7] = Intrinsic clearance in human liver microsomes; format: ADME, microsome; settings: read-out: CLH
80S Ribosome [8] = assay: Binding affinity to 80S ribosome in human HuH7 cells harboring pCMV-truncated human PCSK9 (1 to 152 residues)-proLuc assessed as inhibition of PCSK9 mRNA translation after overnight incubation by luciferase reporter gene assay; format: cell-based; settings: huh-7; in short: as §1
[9] = molecular target: T2, Voltage-gated inwardly rectifying potassium channel KCNH2 (Homo sapiens, UniProt Q12809); assay: Inhibition of dofetilide binding to human ERG by fluorescence polarization assay
T2 sequence (Q12809 whole entry, the tested form may be a part): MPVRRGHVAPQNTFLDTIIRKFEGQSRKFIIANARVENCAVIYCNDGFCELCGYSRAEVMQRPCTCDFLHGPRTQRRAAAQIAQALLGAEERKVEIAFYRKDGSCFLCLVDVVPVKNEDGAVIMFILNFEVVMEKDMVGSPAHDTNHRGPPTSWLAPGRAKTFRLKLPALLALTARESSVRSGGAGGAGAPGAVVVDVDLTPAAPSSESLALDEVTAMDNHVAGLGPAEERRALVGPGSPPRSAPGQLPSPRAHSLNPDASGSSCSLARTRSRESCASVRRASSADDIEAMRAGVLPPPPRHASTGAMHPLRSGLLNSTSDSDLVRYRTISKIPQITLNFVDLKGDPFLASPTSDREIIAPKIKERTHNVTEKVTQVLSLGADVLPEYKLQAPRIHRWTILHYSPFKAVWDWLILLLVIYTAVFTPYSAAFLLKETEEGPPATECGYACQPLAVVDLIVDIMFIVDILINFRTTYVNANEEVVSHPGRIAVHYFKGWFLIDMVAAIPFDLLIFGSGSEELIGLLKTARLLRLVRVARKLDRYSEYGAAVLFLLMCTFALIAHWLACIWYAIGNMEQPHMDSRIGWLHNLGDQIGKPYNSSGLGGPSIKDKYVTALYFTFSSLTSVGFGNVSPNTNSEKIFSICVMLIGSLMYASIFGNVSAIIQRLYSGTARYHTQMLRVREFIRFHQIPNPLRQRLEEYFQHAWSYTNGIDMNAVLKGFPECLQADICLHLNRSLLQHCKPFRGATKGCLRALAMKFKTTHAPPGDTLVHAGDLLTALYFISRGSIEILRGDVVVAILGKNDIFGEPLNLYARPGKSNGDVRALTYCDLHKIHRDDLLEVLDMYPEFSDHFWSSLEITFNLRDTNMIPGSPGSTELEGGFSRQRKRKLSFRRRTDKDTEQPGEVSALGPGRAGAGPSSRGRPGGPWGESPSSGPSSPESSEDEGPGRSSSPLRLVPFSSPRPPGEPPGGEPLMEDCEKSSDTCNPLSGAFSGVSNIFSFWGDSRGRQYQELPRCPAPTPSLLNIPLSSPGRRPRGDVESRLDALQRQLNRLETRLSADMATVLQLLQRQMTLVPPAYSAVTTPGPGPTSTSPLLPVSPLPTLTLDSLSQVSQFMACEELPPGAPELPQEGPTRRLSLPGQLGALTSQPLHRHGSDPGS

[10] = Selectivity index, ratio of IC50 for cytotoxicity against rat bone marrow cells to IC50 for 80S ribosome in human HuH7 cells harboring pCMV-truncated human PCSK9 (1 to 152 residues)-proLuc; format: toxicity, cell-based; settings: read-out: Ratio IC50
80S Ribosome [11] = assay: Binding affinity to 80S ribosome in human HuH7 cells assessed as inhibition of PCSK9 mRNA translation after overnight incubation by ELISA; format: cell-based; settings: huh-7
In short: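 Huh7 cells kept in high-glucose DMEM, 10% BSA-free FBS, 2 mM L-glutamine, pen/strep at 37 °C, 5% CO2. Plated 7,500/well with compound or vehicle and incubated overnight (16-20 h). Secreted PCSK9 in the medium read by AlphaLISA: two antibodies to different mature-PCSK9 epitopes, biotinylated antibody 3 nM final, acceptor beads 10 µg/mL, 0.5 h rt; streptavidin donor beads 40 µg/mL, 1 h rt.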

[12] = Apparent permeability in RRCK cells; format: ADME, cell-based, Canis lupus familiaris, MDCKII-LE; settings: dog, MDCK
In short: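 Passive permeability measured in RRCK cells, a modified Madin-Darby canine kidney line; Papp reported in 10^-6 cm/s.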

[13] = Permeability from apical to basolateral side in MDCK cells harboring MDR1; format: ADME, cell-based, Canis lupus familiaris; settings: dog, read-out: permeability
In short: (§2)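 Bidirectional permeability across MDR1-transfected MDCK monolayers, apical-to-basolateral and basolateral-to-apical; Papp reported in 10^-6 cm/s.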

[14] = Permeability from basolateral to apical side in MDCK cells harboring MDR1; format: ADME, cell-based, Canis lupus familiaris; settings: dog, read-out: permeability; in short: as §2
Cytochrome P450 1A2 = molecular target: T3, Cytochrome P450 1A2 (Homo sapiens, UniProt P05177); assay: Inhibition of CYP1A2 (unknown origin); format: ADME
T3 sequence (P05177 whole entry): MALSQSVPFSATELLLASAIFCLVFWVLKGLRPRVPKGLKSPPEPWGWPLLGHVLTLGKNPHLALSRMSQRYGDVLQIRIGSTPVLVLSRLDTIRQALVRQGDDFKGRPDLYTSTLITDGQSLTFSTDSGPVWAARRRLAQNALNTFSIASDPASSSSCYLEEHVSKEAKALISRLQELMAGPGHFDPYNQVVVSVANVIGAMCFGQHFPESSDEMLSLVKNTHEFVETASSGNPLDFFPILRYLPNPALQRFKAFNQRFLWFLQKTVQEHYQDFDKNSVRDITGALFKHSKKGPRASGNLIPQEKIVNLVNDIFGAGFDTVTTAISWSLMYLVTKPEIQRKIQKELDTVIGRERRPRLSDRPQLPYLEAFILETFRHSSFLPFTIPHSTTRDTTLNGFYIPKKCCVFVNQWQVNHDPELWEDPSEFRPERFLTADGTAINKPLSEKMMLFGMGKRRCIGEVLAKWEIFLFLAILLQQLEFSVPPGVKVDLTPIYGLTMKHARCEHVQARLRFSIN
In short: (§3)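 Inhibition of CYP1A2, 2D6, 2C9 and 3A4 reported as IC50, or as percent inhibition at 3 µM.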

Cytochrome P450 2D6 = Cytochrome P450 2D6 (Homo sapiens, UniProt P10635); assay: Inhibition of CYP2D6 (unknown origin); format: ADME; in short: as §3
Chain of Cytochrome P450 2D6 (P10635 whole entry): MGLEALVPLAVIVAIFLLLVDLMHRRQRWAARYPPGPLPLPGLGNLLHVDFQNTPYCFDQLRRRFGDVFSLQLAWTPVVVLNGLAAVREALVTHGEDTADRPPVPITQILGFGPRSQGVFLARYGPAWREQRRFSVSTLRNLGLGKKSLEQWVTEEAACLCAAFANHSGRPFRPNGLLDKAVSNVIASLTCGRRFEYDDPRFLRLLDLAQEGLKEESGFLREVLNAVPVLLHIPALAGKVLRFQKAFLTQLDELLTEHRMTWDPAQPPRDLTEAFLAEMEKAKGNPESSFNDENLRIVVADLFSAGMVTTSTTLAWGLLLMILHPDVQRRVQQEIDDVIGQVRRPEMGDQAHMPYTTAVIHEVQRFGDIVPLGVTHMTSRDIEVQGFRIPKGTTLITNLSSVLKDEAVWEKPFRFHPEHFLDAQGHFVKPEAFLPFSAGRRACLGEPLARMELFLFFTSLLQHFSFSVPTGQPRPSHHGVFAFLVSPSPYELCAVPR

Cytochrome P450 2C9 = Cytochrome P450 2C9 (Homo sapiens, UniProt P11712); assay: Inhibition of CYP2C9 (unknown origin); format: ADME; in short: as §3
Chain of Cytochrome P450 2C9 (P11712 whole entry): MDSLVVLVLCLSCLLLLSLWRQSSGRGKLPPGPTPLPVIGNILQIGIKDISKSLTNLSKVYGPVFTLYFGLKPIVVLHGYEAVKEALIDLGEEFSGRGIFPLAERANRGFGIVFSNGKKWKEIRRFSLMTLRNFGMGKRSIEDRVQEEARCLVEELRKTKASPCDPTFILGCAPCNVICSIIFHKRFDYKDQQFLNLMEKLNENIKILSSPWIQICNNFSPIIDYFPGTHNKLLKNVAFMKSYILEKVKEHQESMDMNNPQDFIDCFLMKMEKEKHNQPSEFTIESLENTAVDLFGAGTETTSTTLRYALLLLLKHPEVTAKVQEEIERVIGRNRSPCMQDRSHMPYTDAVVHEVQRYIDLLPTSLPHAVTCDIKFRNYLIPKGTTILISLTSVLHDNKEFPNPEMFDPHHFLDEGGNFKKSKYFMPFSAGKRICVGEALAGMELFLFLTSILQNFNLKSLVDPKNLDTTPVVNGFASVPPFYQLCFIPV

Cytochrome P450 3A4 = Cytochrome P450 3A4 (Homo sapiens, UniProt P08684); assay: Inhibition of CYP3A4 (unknown origin); format: ADME; in short: as §3
Chain of Cytochrome P450 3A4 (P08684 whole entry): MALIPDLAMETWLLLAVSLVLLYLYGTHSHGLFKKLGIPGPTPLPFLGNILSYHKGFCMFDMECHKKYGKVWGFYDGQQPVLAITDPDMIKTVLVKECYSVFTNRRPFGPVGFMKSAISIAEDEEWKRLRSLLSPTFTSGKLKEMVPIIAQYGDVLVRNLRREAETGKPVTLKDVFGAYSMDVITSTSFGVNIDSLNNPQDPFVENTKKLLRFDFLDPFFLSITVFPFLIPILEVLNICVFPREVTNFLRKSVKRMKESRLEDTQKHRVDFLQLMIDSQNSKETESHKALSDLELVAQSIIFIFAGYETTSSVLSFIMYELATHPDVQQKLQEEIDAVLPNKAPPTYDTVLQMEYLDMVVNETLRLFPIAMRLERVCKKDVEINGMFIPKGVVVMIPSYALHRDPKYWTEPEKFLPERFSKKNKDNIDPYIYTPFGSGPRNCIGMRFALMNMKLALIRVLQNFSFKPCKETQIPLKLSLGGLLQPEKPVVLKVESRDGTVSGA

[15] = Fraction unbound in rat plasma; format: ADME, cell-free
In short: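 Unbound fraction measured in rat plasma.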

[16] = molecular target: T2, Voltage-gated inwardly rectifying potassium channel KCNH2; assay: Inhibition of human ERG by patch clamp method

SMILES	IC50 (Bone marrow cell)	logD [5]	microsomal CLint [6]	microsomal CLint [7]	IC50 (80S Ribosome [8])	Ki [9]	IC50 (80S Ribosome [11])	also measured
O=C(c1ccc(-n2nnc3cccnc32)cc1)N(c1ncccc1Cl)[C@H]1CCCNC1	> 20 µM							inhibition [1]: 61%; inhibition [2]: 24%; Activity (Rattus norvegicus [3]): Non-Toxic; Activity (Rattus norvegicus [4]): Toxic
Cc1ccc2nnn(-c3ccc(C(=O)N(c4ncccc4Cl)[C@@H]4CCCNC4)cc3)c2n1	1 µM	1.2	38.5 µL/min/mg	9 µL/min/mg	0.45 µM	34 µM	0.9 µM	selectivity ratio [10]: 2
CNc1cncc(-c2ccc(C(=O)N(c3ncccc3Cl)[C@@H]3CCCNC3)cc2)n1	19.6 µM	1.07		8.7 µL/min/mg		38.4 µM	3.08 µM	
O=C(c1ccc(-n2nnc3cccnc32)nc1)N(c1ncccc1Cl)[C@@H]1CCCNC1		0.1	14.7 µL/min/mg	< 8 µL/min/mg	4.1 µM	12.7 µM	9.24 µM	
Cn1cc(-c2ccc(C(=O)N(c3nccc4ccccc34)[C@@H]3CCCNC3)cc2)cn1	2.9 µM	0.9		13.3 µL/min/mg	1.06 µM	16 µM	2.38 µM	
Cc1cncc(-c2ccc(C(=O)N(c3ncccc3Cl)[C@@H]3CCCNC3)cc2)n1	43.7 µM	0.8 to 1.37		< 8 µL/min/mg		38.2 µM	2.82 µM	Papp [12]: 105 nm/s; Papp A→B [13]: 7 nm/s; Papp B→A [14]: 200 nm/s; IC50 (Cytochrome P450 1A2): > 30 µM; IC50 (Cytochrome P450 2D6): > 30 µM; IC50 (Cytochrome P450 2C9): > 30 µM; IC50 (Cytochrome P450 3A4): > 30 µM; fraction unbound [15]: 0.41; IC50 [16]: 59.8 µM
